Test results from ChEMBL document CHEMBL1141166, “2-[(Carboxymethyl)sulfanyl]-4-oxo-4-arylbutanoic acids selectively suppressed proliferation of neoplastic human HeLa cells. A SAR/QSAR study” (J Med Chem, 2005).

Key:
[1] = Partition coefficient (logP); type: physicochemical; conditions: octanol/water
Procedure, shortened: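 Calculated rather than measured: log P (n-octanol/water) estimated by Crippen's fragmentation method.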

HeLa [2] = test: Inhibitory concentration inducing 50% decrease in HeLa cell survival; type: functional, cell-based; conditions: Homo sapiens
Procedure, shortened: (§1)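 HeLa cells seeded at 2000/well and left 20 h, then exposed to five concentrations (final 3.12 to 50 or 100 μM/L, diluted from a 10 mM/L DMSO stock) in triplicate for 72 h. Medium was RPMI 1640 without phenol red with 10% FBS and 25 mM HEPES, pH 7.2. Survival by MTT: 4 h at 37 °C, SDS lysis, A570. Blank was subtracted and values taken as % of untreated control. IC50 is the concentration giving 50% survival loss.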

HeLa [3] = test: Observed concentration that required to induce 50% decrease in HeLa cell survival; type: functional, cell-based; conditions: Homo sapiens, read-out: Log 1/IC50 (converted); procedure, shortened: as §1
PBMC (Homo sapiens) [4] = test: Selectivity index that required to induce 50% decrease in PBMC (healthy human's peripheral blood cells) cells survival
PBMC+PHA (Homo sapiens) [5] = test: Selectivity index that required to induce 50% decrease in PBMC+PHA (healthy human's peripheral blood cells) cells survival
PBMC (Homo sapiens) [6] = test: Inhibitory concentration that required to induce 50% decrease in PBMC (healthy human's peripheral blood cells) cells survival
PBMC+PHA (Homo sapiens) [7] = test: Inhibitory concentration that required to induced a 50% decrease in PBMC+PHA (healthy human's peripheral blood cells) cells survival
PBMC+PHA (Homo sapiens) [8] = test: Inhibitory concentration that required to Induced a 50% decrease in PBMC+PHA (healthy human's peripheral blood cells) cells survival
PBMC+PHA (Homo sapiens) [9] = test: Inhibitory concentration that required to induce 50% decrease in PBMC+PHA (healthy human's peripheral blood cells) cells survival
PBMC (Homo sapiens) [10] = test: Inhibitory concentration that required to Induced a 50% decrease in PBMC (healthy human's peripheral blood cells) cells survival

| SMILES | logP [1] | IC50 (HeLa [2]) | IC50 (HeLa [3]) | Si (PBMC (Homo sapiens) [4]) | Si (PBMC+PHA (Homo sapiens) [5]) | IC50 (PBMC (Homo sapiens) [6]) | IC50 (PBMC+PHA (Homo sapiens) [7]) | IC50 (PBMC+PHA (Homo sapiens) [8]) | IC50 (PBMC+PHA (Homo sapiens) [9]) | IC50 (PBMC (Homo sapiens) [10]) |
| --- | --- | --- | --- | --- | --- | --- | --- | --- | --- | --- |
| CCCCc1ccc(C(=O)CC(SCC(=O)O)C(=O)O)cc1 (stereo not drawn) | 2.45 | 1.92 µM | 1.91 µM | – | – | – | – | – | – | – |
| O=C(O)CSC(CC(=O)c1ccc(F)cc1)C(=O)O (stereo not drawn) | 0.87 | 20.7 µM | 20.7 µM | – | – | – | – | – | – | – |
| CC(C)c1ccc(C(=O)CC(SCC(=O)O)C(=O)O)c(C(C)C)c1 (stereo not drawn) | 3.18 | 1.1 µM | 1.1 µM | 6.17 | 6.49 | 6.79 µM | 7.14 µM | – | – | – |
| CC(C)(C)c1ccc(C(C)(C)C)c(C(=O)CC(SCC(=O)O)C(=O)O)c1 (stereo not drawn) | 4.12 | 4.36 µM | 4.36 µM | 10 | 8.5 | 43.7 µM | – | 37.1 µM | – | – |
| Cc1ccc(C(=O)CC(SCC(=O)O)C(=O)O)cc1 (stereo not drawn) | 1.2 | 17.3 µM | 17.3 µM | – | – | – | – | – | – | – |
| O=C(O)CSC(CC(=O)c1ccc(Cl)cc1)C(=O)O (stereo not drawn) | 1.27 | 17.2 µM | 17.3 µM | – | – | – | – | – | – | – |
| CC(C)c1ccc(C(=O)CC(SCC(=O)O)C(=O)O)cc1 (stereo not drawn) | 1.94 | 3.33 µM | 3.33 µM | – | – | – | – | – | – | – |
| CCCCCCCCCCCCc1ccc(C(=O)CC(SCC(=O)O)C(=O)O)cc1 (stereo not drawn) | 5.79 | 1.71 µM | 1.71 µM | – | – | – | – | – | – | – |
| O=C(O)CSC(CC(=O)c1ccccc1)C(=O)O (stereo not drawn) | 0.71 | 15 µM | 15 µM | – | – | – | – | – | – | – |
| Cc1ccc(C(=O)CC(SCC(=O)O)C(=O)O)c(C)c1 (stereo not drawn) | 1.68 | 3.83 µM | 3.83 µM | – | – | – | – | – | – | – |
| CC(C)(C)c1ccc(C(=O)CC(SCC(=O)O)C(=O)O)cc1 (stereo not drawn) | 2.41 | 1.39 µM | 1.39 µM | – | – | – | – | – | – | – |
| CC(C)c1ccc(C(C)C)c(C(=O)CC(SCC(=O)O)C(=O)O)c1 (stereo not drawn) | 3.18 | 0.644 µM | 0.644 µM | 20.65 | 24.33 | 13.3 µM | – | – | 15.7 µM | – |
| Cc1ccc(C(=O)CC(SCC(=O)O)C(=O)O)c(Cl)c1 (stereo not drawn) | 1.75 | 4.73 µM | 4.73 µM | – | – | – | – | – | – | – |
| CCc1cc(CC)c(C(=O)CC(SCC(=O)O)C(=O)O)c(CC)c1 (stereo not drawn) | 3.42 | 0.88 µM | 0.879 µM | 21.56 | 22.63 | – | – | 19.9 µM | – | 19 µM |
| O=C(O)CSC(CC(=O)c1ccc(Br)cc1)C(=O)O (stereo not drawn) | 1.54 | 9.5 µM | 9.51 µM | – | – | – | – | – | – | – |
| COc1ccc(C(=O)CC(SCC(=O)O)C(=O)O)c(OC)c1OC (stereo not drawn) | 0.33 | 29.5 µM | 29.5 µM | – | – | – | – | – | – | – |
| CCc1ccc(C(=O)CC(SCC(=O)O)C(=O)O)cc1 (stereo not drawn) | 1.61 | 4.79 µM | 4.79 µM | – | – | – | – | – | – | – |
| O=C(O)CS [THIOGLYCOLIC ACID] | – | > 200 µM | – | – | – | > 200 µM | – | – | > 200 µM | – |
| Cc1ccc(C(=O)CC(SCC(=O)O)C(=O)O)cc1C (stereo not drawn) | 1.68 | 3.81 µM | 3.81 µM | – | – | – | – | – | – | – |
| Cc1ccc(C)c(C(=O)CC(SCC(=O)O)C(=O)O)c1 (stereo not drawn) | 1.68 | 2.68 µM | 2.68 µM | – | – | – | – | – | – | – |
| CC(C)c1cc(C(C)C)c(C(=O)CC(SCC(=O)O)C(=O)O)c(C(C)C)c1 (stereo not drawn) | 4.41 | 1.66 µM | 1.66 µM | 2 | 2.58 | – | – | 4.78 µM | – | 3.32 µM |
